What was measured:
SH-SY5Y = assay: Cytotoxicity against human SH-SY5Y cells assessed as cell viability after 48 hrs by alamar blue assay; assay type: functional, cell-based
Procedure, shortened: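 SH-SY5Y cells grown in DMEM/F12 (1:1) with L-glutamine, 10% heat-inactivated FBS, 100 units/mL penicillin and 0.1 mg/mL streptomycin, pH 7.4. Seeded at 5 10^3 cells/well and exposed to the sterols (DMSO stocks) for 48 h. Alamar Blue read-out. IC50 is the concentration inhibiting 50% of growth, mean of at least three separate experiments.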

HT-29 [1] = assay: Selectivity index, ratio of IC50 for human ARPE19 cells to IC50 for human HT-29 cells; assay type: functional
HT-29 [2] = assay: Cytotoxicity against human HT-29 cells assessed as cell viability after 48 hrs by alamar blue assay; assay type: functional, cell-based; conditions: HT-29, 48 h
Procedure, shortened: (§1)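 Alamar Blue viability assay on the human cell line named (origins given: HT-29 colorectal adenocarcinoma, HepG2 hepatocellular carcinoma, LAMA-84 myeloid leukemia, A549 lung adenocarcinoma, PC3 prostate metastasis, MCF-7 breast adenocarcinoma, ARPE-19 retinal pigment epithelium, BJ skin fibroblast). Exposure was 48 h. Sterol stocks were made in DMSO. IC50 is the concentration inhibiting 50% of cellular growth, given as the mean of at least three separate experiments.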

HT-29 [3] = assay: Cytotoxicity against human HT-29 cells assessed as inhibition of cell growth after 96 hrs by alamar blue assay; assay type: functional, cell-based; conditions: HT-29, 96 h
Procedure, shortened: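 HT-29 and ARPE-19 cells exposed for 96 h. ARPE-19 seeded at 5 10^3 cells/well for this period. Sterol stocks in DMSO. Viability by Alamar Blue. IC50 is the concentration inhibiting 50% of cellular growth, mean of at least three separate experiments.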

[4] = Cytotoxicity against human ARPE19 cells assessed as cell viability after 48 hrs by alamar blue assay; assay type: cell-based, ARPE-19; conditions: Homo sapiens, ARPE-19, 48 h; procedure, shortened: as §1

For `CC(C)CCC[C@@H](C)[C@H]1CC[C@H]2[C@@H]3C[C@@H](O)[C@@]4(O)C[C@@H](O)CC[C@]4(C)[C@H]3CC[C@]12C` [CHOLESTAN-3beta,5alpha,6beta-TRIOL], the IC50 (SH-SY5Y) was 17.2 µM and the “Ratio IC50” value (HT-29 [1]) was 1.48.

For `CC(=O)O[C@H]1C=C2C[C@@H](O)CC[C@]2(C)[C@H]2CC[C@]3(C)[C@@H]([C@H](C)CCCC(C)C)CC[C@H]3[C@H]12`, the IC50 (HT-29 [2]) was 26.8 µM and the IC50 (HT-29 [3]) was 24.6 µM.

For `CC(C)CCC[C@@H](C)[C@H]1CC[C@H]2[C@@H]3C(=O)C=C4C[C@@H](O)CC[C@]4(C)[C@H]3CC[C@]12C` [7-OXOCHOLESTEROL], the IC50 [4] was 32.3 µM and the “Ratio IC50” value (HT-29 [1]) was 1.26.

In the case of `CCCO[C@@H]1C[C@H]2[C@@H]3CC[C@H]([C@H](C)CCCC(C)C)[C@@]3(C)CC[C@@H]2[C@@]2(C)CC[C@H](O)C[C@]12O`, the IC50 (HT-29 [2]) is reported as 25.9 µM.

Work on `CC(=O)O[C@H]1CC[C@]2(C)[C@H]3CC[C@]4(C)[C@@H]([C@H](C)CCCC(C)C)CC[C@H]4[C@@H]3[C@@H](OC(C)=O)[C@@H](OC(C)=O)[C@@]2(O)C1` yielded an IC50 (HT-29 [2]) of 27 µM and an IC50 (HT-29 [3]) of 26.7 µM.

`CC(=O)O[C@H]1CC[C@]2(C)[C@H]3CC[C@]4(C)[C@@H]([C@H](C)CCCC(C)C)CC[C@H]4[C@@H]3C[C@@H](O)[C@@]2(O)[C@H]1O` gave an IC50 (HT-29 [2]) of 17.7 µM, an IC50 [4] of 28.8 µM and an IC50 (HT-29 [3]) of 14.2 µM. The “Ratio IC50” value (HT-29 [1]) was 1.63.

With `CC(C)CCC[C@@H](C)[C@H]1CC[C@H]2[C@@H]3[C@@H](O)C=C4C[C@@H](O)CC[C@]4(C)[C@H]3CC[C@]12C` the IC50 (SH-SY5Y) was 16.4 µM and the “Ratio IC50” value (HT-29 [1]) was 3.13.

With `CCCCCCCCCCCC(=O)O[C@H]1CC[C@@]2(C)C(=C[C@H](O)[C@H]3[C@@H]4CC[C@H]([C@H](C)CCCC(C)C)[C@@]4(C)CC[C@@H]32)C1` the IC50 (HT-29 [2]) was greater than 50 µM and the IC50 (HT-29 [3]) was greater than 50 µM.

`CO[C@]12C[C@@H](O)CC[C@]1(C)[C@H]1CC[C@]3(C)[C@@H]([C@H](C)CCCC(C)C)CC[C@H]3[C@@H]1C[C@H]2O` gave an IC50 (HT-29 [2]) of 36.1 µM.

In the case of `CC(C)CCC[C@@H](C)[C@H]1CC[C@H]2[C@@H]3[C@@H](O)[C@H](O)[C@H]4C[C@@H](O)CC[C@]4(C)[C@H]3CC[C@]12C`, the IC50 (HT-29 [2]) is reported as 14.9 µM, the IC50 [4] is reported as 19.1 µM and the “Ratio IC50” value (HT-29 [1]) is reported as 1.28.

In the case of `CC(C)CCC[C@@H](C)[C@H]1CC[C@H]2[C@@H]3C(=O)[C@H](O)[C@@]4(O)C[C@@H](O)CC[C@]4(C)[C@H]3CC[C@]12C`, the IC50 (HT-29 [2]) is reported as 15.2 µM, the IC50 [4] is reported as 25.7 µM and the “Ratio IC50” value (HT-29 [1]) is reported as 1.69.

Compound `CC(C)CCC[C@@H](C)[C@H]1CC[C@H]2[C@@H]3C(=O)C(O)=C4C[C@@H](O)CC[C@]4(C)[C@H]3CC[C@]12C` has an IC50 (HT-29 [2]) of 36.7 µM.

For `CC(C)CCC[C@@H](C)[C@H]1CC[C@H]2[C@@H]3[C@@H](O)C=C4[C@@H](O)[C@@H](O)CC[C@]4(C)[C@H]3CC[C@]12C`, the IC50 (HT-29 [2]) was 15.4 µM, the IC50 [4] was 25.6 µM and the “Ratio IC50” value (HT-29 [1]) was 1.66.

Compound `CC(=O)O[C@H]1CC[C@]2(C)[C@H]3CC[C@]4(C)[C@@H]([C@H](C)CCCC(C)C)CC[C@H]4[C@@H]3[C@@H](OC(C)=O)C(=O)[C@@]2(O)C1` has an IC50 (HT-29 [2]) of 27.2 µM.

Compound `COc1cccc2c1C(=O)c1c(O)c3c(c(O)c1C2=O)C[C@@](O)(C(=O)CO)C[C@@H]3O[C@H]1C[C@H](N)[C@H](O)[C@H](C)O1` [DOXORUBICIN] has an IC50 (SH-SY5Y) of 0.5 µM.

With `CC(C)CCC[C@@H](C)[C@H]1CC[C@H]2[C@@H]3CC(=O)[C@@]4(O)C[C@@H](O)CC[C@]4(C)[C@H]3CC[C@]12C` the IC50 [4] was 33.9 µM and the “Ratio IC50” value (HT-29 [1]) was 1.99.

`CC(=O)O[C@@H]1[C@H]2[C@@H]3CC[C@H]([C@H](C)CCCC(C)C)[C@@]3(C)CC[C@@H]2[C@@]2(C)CC[C@H](O)C[C@]2(O)[C@@H]1O` showed an IC50 (HT-29 [2]) of 17 µM, an IC50 [4] of 15.8 µM and an IC50 (HT-29 [3]) of 15.5 µM. For the same compound, the “Ratio IC50” value (HT-29 [1]) was 0.93.
